Results as given in ChEMBL document CHEMBL1806473, “Structure-based optimization of click-based histone deacetylase inhibitors” (Eur J Med Chem, 2011).

Experiments:
[1] = system: SK-MEL-5; assay: Cytotoxicity against human SK-MEL-5 cells; assay type: cell-based
[2] = system: NCI-H226; assay: Antiproliferative activity against human NCI-H226 cells by SRB assay; assay type: functional
Outline: (§1)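 Tested in the NCI in vitro human tumor cell line screen, run by the National Cancer Institute. Each compound was given at five concentrations (100, 10, 1.0, 0.1 and 0.01 μM). GI50 is the drug concentration that reduces growth of treated cells to half that of control cells during drug incubation, judged from the SRB signal.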

[3] = system: TK-10; assay: Antiproliferative activity against human TK10 cells by SRB assay; assay type: functional
Outline: (§2)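 Cell growth was tested in the NIH in vitro disease-oriented human tumor cell line screen, which NCI ran for these compounds. Compounds were tested at five concentrations (100, 10, 1.0, 0.1 and 0.01 μM), and growth was read by SRB signal. GI50 is the drug concentration that reduces growth of treated cells to half that of control cells during drug incubation.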

[4] = system: HOP-62; assay: Antiproliferative activity against human HOP62 cells by SRB assay; assay type: functional; outline: as §1
[5] = system: HOP-92; assay: Cytotoxicity against human HOP92 cells; assay type: cell-based
[6] = system: CCRF-CEM; assay: Cytotoxicity against human CCRF-CEM cells; assay type: cell-based
[7] = Antiproliferative activity against human Hs 578T cells by SRB assay; assay type: functional; outline: as §1
[8] = system: Malme-3M; assay: Cytotoxicity against human MALME-3M cells; assay type: cell-based
Outline: (§3)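 Tested in the NCI in vitro disease-oriented human tumour cell line screen, with screening performed by NCI. Growth was read by SRB signal over the drug incubation period at five concentrations: 100, 10, 1.0, 0.1 and 0.01 μM. GI50 is the concentration that reduces growth of treated cells to half that of control cells.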

[9] = system: SK-MEL-5; assay: Antiproliferative activity against human SK-MEL-5 cells by SRB assay; assay type: functional; outline: as §1
[10] = system: EKVX; assay: Cytotoxicity against human EKVX cells; assay type: cell-based; outline: as §3
[11] = system: SK-MEL-28; assay: Antiproliferative activity against human SK-MEL-28 cells by SRB assay; assay type: functional; outline: as §1
[12] = system: NCI-H460; assay: Antiproliferative activity against human NCI-H460 cells by SRB assay; assay type: functional; outline: as §1
[13] = system: SNB-75; assay: Cytotoxicity against human SNB75 cells; assay type: cell-based
Outline: (§4)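 Screened by NCI in its in vitro disease-oriented human tumour cell line panel. Compounds tested at five concentrations (100, 10, 1.0, 0.1 and 0.01 μM). Growth read by sulforhodamine B (SRB) signal. GI50 is the concentration reducing growth of treated cells to half that of control cells during the drug incubation.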

[14] = system: HOP-92; assay: Antiproliferative activity against human HOP92 cells by SRB assay; assay type: functional; outline: as §1
[15] = system: SW-620; assay: Cytotoxicity against human SW620 cells; assay type: cell-based; outline: as §4
[16] = system: NCI-H322M; assay: Antiproliferative activity against human NCI-H322M cells by SRB assay; assay type: functional; outline: as §1
[17] = system: OVCAR-5; assay: Cytotoxicity against human OVCAR5 cells; assay type: cell-based; outline: as §3
[18] = system: T47D; assay: Antiproliferative activity against human T47D cells by SRB assay; assay type: functional; outline: as §2
[19] = system: OVCAR-5; assay: Antiproliferative activity against human OVCAR5 cells by SRB assay; assay type: functional; outline: as §1
[20] = system: HL-60(TB); assay: Antiproliferative activity against human HL-60(TB) cells by SRB assay; assay type: functional; outline: as §3
[21] = system: UO-31; assay: Antiproliferative activity against human UO31 cells by SRB assay; assay type: functional; outline: as §2
[22] = system: SNB-19; assay: Cytotoxicity against human SNB19 cells; assay type: cell-based; outline: as §4
[23] = system: HCT-116; assay: Cytotoxicity against human HCT116 cells; assay type: cell-based; outline: as §3
[24] = system: NCI-H23; assay: Antiproliferative activity against human NCI-H23 cells by SRB assay; assay type: functional; outline: as §1
[25] = system: PC-3; assay: Cytotoxicity against human PC3 cells; assay type: cell-based
[26] = system: COLO 205; assay: Cytotoxicity against human COLO205 cells; assay type: cell-based; outline: as §3
[27] = system: A498; assay: Cytotoxicity against human A498 cells; assay type: cell-based
[28] = system: SF-268; assay: Cytotoxicity against human SF268 cells; assay type: cell-based; outline: as §3
[29] = system: UO-31; assay: Cytotoxicity against human UO31 cells; assay type: cell-based; outline: as §4
[30] = system: SF-295; assay: Antiproliferative activity against human SF295 cells by SRB assay; assay type: functional; outline: as §1
[31] = system: HT-29; assay: Antiproliferative activity against human HT-29 cells by SRB assay; assay type: functional; outline: as §1
[32] = system: HCT-15; assay: Cytotoxicity against human HCT15 cells; assay type: cell-based; outline: as §3
[33] = system: OVCAR-4; assay: Cytotoxicity against human OVCAR4 cells; assay type: cell-based
[34] = system: Malme-3M; assay: Antiproliferative activity against human MALME-3M cells by SRB assay; assay type: functional; outline: as §1
[35] = system: LOX IMVI; assay: Antiproliferative activity against human LOXIMVI cells by SRB assay; assay type: functional; outline: as §1
[36] = system: MCF7; assay: Cytotoxicity against human MCF7 cells; assay type: cell-based
[37] = system: NCI-H460; assay: Cytotoxicity against human NCI-H460 cells; assay type: cell-based
[38] = system: KM12; assay: Antiproliferative activity against human KM12 cells by SRB assay; assay type: functional; outline: as §1
[39] = system: T47D; assay: Cytotoxicity against human T47D cells; assay type: cell-based; outline: as §4
[40] = system: MDA-MB-435; assay: Cytotoxicity against human MDA-MB-435 cells; assay type: cell-based
[41] = system: UACC-257; assay: Cytotoxicity against human UACC257 cells; assay type: cell-based; outline: as §4
[42] = system: OVCAR-3; assay: Cytotoxicity against human OVCAR3 cells; assay type: cell-based; outline: as §3
[43] = system: SK-OV-3; assay: Antiproliferative activity against human SKOV3 cells by SRB assay; assay type: functional; outline: as §1
[44] = system: SNB-75; assay: Antiproliferative activity against human SNB75 cells by SRB assay; assay type: functional; outline: as §2
[45] = system: LOX IMVI; assay: Cytotoxicity against human LOXIMVI cells; assay type: cell-based
[46] = system: BT-549; assay: Cytotoxicity against human BT549 cells; assay type: cell-based
[47] = system: BT-549; assay: Antiproliferative activity against human BT549 cells by SRB assay; assay type: functional; outline: as §1
[48] = system: SF-295; assay: Cytotoxicity against human SF295 cells; assay type: cell-based; outline: as §3
[49] = system: UACC-257; assay: Antiproliferative activity against human UACC257 cells by SRB assay; assay type: functional; outline: as §2
[50] = system: NCI-H226; assay: Cytotoxicity against human NCI-H226 cells; assay type: cell-based
[51] = system: SK-MEL-28; assay: Cytotoxicity against human SK-MEL-28 cells; assay type: cell-based
[52] = system: CAKI-1; assay: Cytotoxicity against human Caki1 cells; assay type: cell-based
[53] = system: ACHN; assay: Cytotoxicity against human ACHN cells; assay type: cell-based
[54] = system: DU-145; assay: Cytotoxicity against human DU145 cells; assay type: cell-based; outline: as §3
[55] = system: SR; assay: Antiproliferative activity against human SR cells by SRB assay; assay type: functional; outline: as §2
[56] = system: OVCAR-8; assay: Antiproliferative activity against human OVCAR8 cells by SRB assay; assay type: functional; outline: as §1
[57] = system: SK-OV-3; assay: Cytotoxicity against human SKOV3 cells; assay type: cell-based
[58] = system: RXF 393; assay: Antiproliferative activity against human RXF393 cells by SRB assay; assay type: functional; outline: as §1
[59] = system: A549; assay: Antiproliferative activity against human A549 cells by SRB assay; assay type: functional; outline: as §1
[60] = system: SF-539; assay: Cytotoxicity against human SF539 cells; assay type: cell-based; outline: as §3

O=C(/C=C/c1ccc(CN(CCO)CCc2c[nH]c3ccccc23)cc1)NO [DACINOSTAT]
LC50 [1]: 4020 nM | GI50 [2]: 1410 nM | GI50 [3]: 495 nM | GI50 [4]: 502 nM | LC50 [5]: 68200 nM | LC50 [6]: > 100000 nM | GI50 [7]: 619 nM | LC50 [8]: 82000 nM | GI50 [9]: 271 nM | LC50 [10]: > 100000 nM | GI50 [11]: 993 nM | GI50 [12]: 700 nM | LC50 [13]: > 100000 nM | GI50 [14]: 199 nM | LC50 [15]: 81300 nM | GI50 [16]: 2260 nM | LC50 [17]: 38900 nM | GI50 [18]: 444 nM | GI50 [19]: 260 nM | GI50 [20]: 249 nM | GI50 [21]: 1120 nM | LC50 [22]: 31700 nM | LC50 [23]: 51200 nM | GI50 [24]: 1500 nM | LC50 [25]: 73500 nM | LC50 [26]: 50400 nM | LC50 [27]: 5880 nM | LC50 [28]: 92100 nM | LC50 [29]: 52800 nM | GI50 [30]: 743 nM | GI50 [31]: 566 nM | LC50 [32]: 56400 nM | LC50 [33]: > 100000 nM | GI50 [34]: 461 nM | GI50 [35]: 1080 nM | LC50 [36]: > 100000 nM | LC50 [37]: > 100000 nM | GI50 [38]: 1040 nM | LC50 [39]: > 100000 nM | LC50 [40]: 28800 nM | LC50 [41]: 44800 nM | LC50 [42]: 51000 nM | GI50 [43]: 524 nM | GI50 [44]: 318 nM | LC50 [45]: 6040 nM | LC50 [46]: 85600 nM | GI50 [47]: 3920 nM | LC50 [48]: 6910 nM | GI50 [49]: 393 nM | LC50 [50]: 20000 nM | LC50 [51]: 31900 nM | LC50 [52]: 5790 nM | LC50 [53]: 94300 nM | LC50 [54]: > 100000 nM | GI50 [55]: 2990 nM | GI50 [56]: 450 nM | LC50 [57]: 28500 nM | GI50 [58]: < 10 nM | GI50 [59]: 1090 nM | LC50 [60]: 57100 nM
